Screens: PubChem BioAssay, several laboratories
An excerpt weighted towards active compounds, which were near 4.2% of everything screened.
KCNQ1 block = human KCNQ1 channel inhibition; P51787; CHO-K1 KCNQ1, FluxOR thallium flux fluorescence; hits give high values; B-score at 10 µM; hit rate 1.3% among 310,000; AID 2642;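 active means compounds whose thallium flux B-score, printed positive for inhibition, exceeds three library SD while starting fluorescence stays within three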;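 further: channel opened by potassium depolarization with thallium stimulus after 20 min compound exposure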
hERG rescue = shields human hERG channel from block by proarrhythmic agents. Q12809. CHO-hERG, FluxOR thallium flux, dofetilide IC70 present. activation (rescue from dofetilide block), less the hit threshold, % at 10 µM. hit rate 0.51% among 310,000. AID 1511;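 active means activation above the mean of controls blocked by dofetilide plus 5 SD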;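 further: thallium influx through hERG after potassium depolarization seen as dye fluorescence rise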
SUMO Mot1 rescue = inhibitors of SUMOylation pathway: yeast Mot1-301 growth rescue; S. cerevisiae Mot1-301 growth rescue, ATP luminescence, 38.5C; percent above DMSO median, 100 means doubled; growth rescue, % at 18.8 µM; hit rate 1% among 320,000; AID 2716;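 active means every valid replicate shows activation above 250% relative to neutral control wells; inactive means the rest, any valid replicate at or below 250%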;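 further: OY570 slx delta 5 strain wells were the positive control but not used for scaling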
AI-2 QS mod = modulates the Vibrio harveyi AI-2 quorum sensing system. Vibrio harveyi JMH597 AI-2 luminescence/OD600 ratio, 9 h; hits give low values; strain lacks LuxN and CqsS sensors; 0 = neutral-control median. activity change, % at 7.5 µM. hit rate 0.4% among 300,000. AID 2094; in the data active means activity change below about -75%, passing the limit was not always enough; inconclusive means no clear call, values can overlap the other calls;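 further: luminescence divided by OD600 gain over 9 h not by final OD600 alone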
KCC2 mod = modulates chloride dependent transport by human KCC2. AID 1456. B-score of Tl+ flux slope (higher = more flux/activation; lower = inhibition) at 10 µM. hit rate 2.2% among 190,000. KCC2 cells, thallium flux FluoZin-2 fluorescence;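 active means thallium flux slope and its plate-corrected score both differing from the plate sample mean at a set confidence after two filtering rounds, in either direction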;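 further: slope of fluorescence scaled to starting intensity during 10 to 20 s after thallium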
Target sequence (Q9H2X9 whole entry, looked up): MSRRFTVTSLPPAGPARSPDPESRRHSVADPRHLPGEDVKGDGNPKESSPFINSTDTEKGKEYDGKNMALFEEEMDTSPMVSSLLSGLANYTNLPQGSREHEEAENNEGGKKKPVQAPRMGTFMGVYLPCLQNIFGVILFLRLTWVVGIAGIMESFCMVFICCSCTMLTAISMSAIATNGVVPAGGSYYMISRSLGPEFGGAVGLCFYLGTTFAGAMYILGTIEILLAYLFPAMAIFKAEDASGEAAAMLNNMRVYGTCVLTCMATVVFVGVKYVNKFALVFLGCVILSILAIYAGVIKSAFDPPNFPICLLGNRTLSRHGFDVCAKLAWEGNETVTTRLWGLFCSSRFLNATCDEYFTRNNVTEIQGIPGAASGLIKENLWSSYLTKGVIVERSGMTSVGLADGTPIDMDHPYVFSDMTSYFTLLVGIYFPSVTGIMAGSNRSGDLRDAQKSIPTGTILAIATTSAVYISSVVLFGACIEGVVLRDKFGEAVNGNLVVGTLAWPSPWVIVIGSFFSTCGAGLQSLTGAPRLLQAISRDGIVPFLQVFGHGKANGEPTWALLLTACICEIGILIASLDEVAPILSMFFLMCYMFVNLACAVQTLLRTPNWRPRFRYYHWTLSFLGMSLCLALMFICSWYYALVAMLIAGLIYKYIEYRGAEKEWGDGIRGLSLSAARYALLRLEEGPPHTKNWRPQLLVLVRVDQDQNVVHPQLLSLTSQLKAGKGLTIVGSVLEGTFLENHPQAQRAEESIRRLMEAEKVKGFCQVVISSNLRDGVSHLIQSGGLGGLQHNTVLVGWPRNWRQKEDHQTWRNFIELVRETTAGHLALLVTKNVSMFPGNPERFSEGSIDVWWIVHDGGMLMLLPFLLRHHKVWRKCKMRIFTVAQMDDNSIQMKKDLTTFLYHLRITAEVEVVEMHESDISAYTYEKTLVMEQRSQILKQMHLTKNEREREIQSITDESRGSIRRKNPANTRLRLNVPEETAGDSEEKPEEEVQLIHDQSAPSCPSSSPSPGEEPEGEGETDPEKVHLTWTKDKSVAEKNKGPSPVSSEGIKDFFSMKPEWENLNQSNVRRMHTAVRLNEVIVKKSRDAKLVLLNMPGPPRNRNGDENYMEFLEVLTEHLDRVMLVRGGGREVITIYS
KCNQ1 pot = potentiates or activates the human KCNQ1 potassium channel | P51787 | CHO-K1 KCNQ1, thallium flux FluxOR fluorescence; hits give high values | B-score at 10 µM | hit rate 0.35% among 310,000 | AID 2648;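 active means fluorescence ratio B-score, a plate-corrected score, at least three library SD, with initial intensity B-score within 5 SD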
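Schedule – 37 °C overnight plating, 90-min dark dye load, 20-min compound pretreatment · System – stable KCNQ1 CHO-K1 line · Probe or stimulus – thallium- and potassium-containing depolarizing buffer · Measured by – kinetic FluxOR fluorescence, 10 s baseline plus 110 s post-stimulus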
* marks the source's active call; other numbers are inactive results; i = inactive; u = inconclusive; x = no result shown.

SMILES | KCNQ1 block | hERG rescue | SUMO Mot1 rescue | AI-2 QS mod | KCC2 mod | KCNQ1 pot
Cc1cc(Cl)cc(C)c1OCCCCN1CCOCC1 | i | -8.6 | 283.1* | 9.5 | x | i
Cc1ccc(C2=NCCn3nc4cc([N+](=O)[O-])ccc4c32)cc1 | i | -7.6 | -5.8 | 13.2 | x | i
CO[C@H]1C=CO[C@@]2(C)Oc3c(C)c(O)c4c(O)c(c(C=NN5CCN(C)CC5)c(O)c4c3C2=O)NC(=O)C(C)=CC=C[C@H](C)[C@H](O)[C@@H](C)[C@@H](O)[C@@H](C)[C@H](OC(C)=O)[C@@H]1C | i | -12.8 | 4.2 | -119.1* | 0.887 | i
Cc1occc1C(=O)/C(C#N)=C/c1ccc(O)c(Br)c1 | 11* | -24.6 | -9.6 | 25.8 | x | i
COc1ccc(NC2CCCN(C(=O)C3=NN(C)C(=O)CC3)C2)cc1OC (stereo not drawn) | i | -8.8 | 10.6 | 15.7 | x | i
O=C(NNC(=O)c1ccccc1O)c1ccc(NS(=O)(=O)c2ccc(F)c(F)c2)cc1 | 6* | -29.1 | 3.5 | 8.9 | x | i
Cc1noc(C)c1C(=O)NC1=NCCS1 | i | -6.0 | -4.8 | 35.1 | x | i
O=C(Nc1ccc(F)cc1)c1cc(S(=O)(=O)N2CCOCC2)cs1 | i | -6.8 | -6.8 | 4.4 | x | i
O=S(=O)(c1cccs1)N1CCN(CC(O)COC2CCCc3ccccc32)CC1 (stereo not drawn) | i | 0.8 | 260.3 | -1.8 | 1.17 | i
O=C(Nc1cccc(-c2nc3ccccc3s2)c1)c1cc(-n2cnnc2)ccc1Cl | 6* | -18.2 | 19.0 | 3.1 | -1.09 | i
CCn1c(=O)c(-[n+]2ccccc2)c(O)c2ccccc21 | i | 8.3* | 292.9 | -1.9 | x | i
Cc1cc([N+](=O)[O-])ccc1NC(=O)CN1C2CCC1CC(NC(=O)NC13CC4CC(CC(C4)C1)C3)C2 (stereo not drawn) | i | -15.0 | -2.4 | 34.4 | 0.0733 | i
OC1CCC(Nc2ncnc3sccc23)CC1 (stereo not drawn) | i | -9.9 | -4.8 | 17.0 | x | i
Nc1nc(-c2ccccn2)nc(N)c1Cc1ccccc1F | i | -10.2 | -1.3 | 84.1 | -0.00475 | i
Cc1cc(/C=N/n2cnnc2)c(C)n1-c1ccc(Cl)cc1Cl | i | -10.6 | 7.4 | 27.3 | -0.801 | 10*
Cn1c(/C=C/c2ccc([N+](=O)[O-])o2)nc2ccccc2c1=O | i | -13.5 | -37.5 | -229.3* | 0.343 | i
Cc1c(-c2cc[n+]([O-])cc2)oc2ccc(Br)cc2c1=O | i | 4.9* | -9.6 | 14.6 | -1.22 | i
Clc1ccc(C2Nc3cccc4cccc(c34)N2)cc1 | i | -5.4 | 1.9 | -0.3 | x | i
COc1ccc(-c2cn3c(C)c(C(=O)N4CCCc5ccccc54)sc3n2)cc1 | 6* | -14.9 | 18.0 | 16.6 | -0.839 | i
O=C(Nc1ccccc1N1CCCC1)c1cccc(F)c1 | i | -7.1 | 3.6 | 6.7 | x | i
CC1CCc2c(sc(NC(=O)c3ccccc3C(=O)O)c2C#N)C1 (stereo not drawn) | i | -5.0 | 84.3 | 13.5 | x | i
CCc1ccc(-c2cc(C)no2)cc1S(=O)(=O)N1CCC(C)CC1 | i | -10.7 | -0.4 | 25.0 | x | i
Cc1cccc2cc(C#N)c(NCCCNS(=O)(=O)c3ccc(Cl)cc3)nc12 | i | -11.3 | -4.9 | 24.8 | -0.21 | i
CCCCCCc1cc2cc(S(=O)(=O)c3ccc(Cl)cc3)c(=O)oc2cc1O | 11* | -1.1 | -20.8 | 15.9 | 0.783 | i
COc1ccc(C(C)NCCC(c2ccc(OC(C)C)cc2)c2ccccc2OC)cc1 (stereo not drawn) | 6* | -22.8 | -23.2 | 17.4 | x | i
SMILES | KCNQ1 block | hERG rescue | SUMO Mot1 rescue | AI-2 QS mod | KCC2 mod | KCNQ1 pot
CCCCCc1ccc(OCCCC[n+]2cccc(C)c2)c(CCCCC)c1 | 10* | -26.9 | -2.4 | 33.5 | 0.783 | i
COc1ccc(/C=N/Nc2nc(-c3ccc(Cl)cc3)cc(C(F)(F)F)n2)cc1OC | 6* | -10.0 | 54.4 | 20.5 | 0.114 | i
CC1(C)SC(=S)N(/N=C/c2ccc(O)cc2)C1N(O)C(=O)Nc1ccc([N+](=O)[O-])cc1 (stereo not drawn) | 10* | -13.6 | -13.1 | 30.8 | 0.0164 | i
O=C(O)CN1C(=O)NC2(CCOc3ccccc32)C1=O (stereo not drawn) | i | -12.0 | 5.6 | 22.9 | -0.0101 | i
CC1C/C(=N/Nc2ccc([N+](=O)[O-])cc2[N+](=O)[O-])CC(C)(C)C1 (stereo not drawn) | 7* | -8.1 | -5.8 | 33.1 | -0.883 | i
Cc1cccc(C)c1NC(=S)NC(=O)c1ccccc1F | i | -2.4 | 28.0 | 25.7 | 35.3* | i
COc1ccc(C(=O)N2C(=S)NC(=O)/C2=C\c2ccc(C)cc2)cc1 | i | 3.8 | -16.4 | 32.5 | 7.91* | i
Cc1ccc2sc(N(CCCN(C)C)C(=O)c3ccc(S(=O)(=O)N(C)C4CCCCC4)cc3)nc2c1C | i | -23.7 | -28.9 | -7.1 | x | i
Cc1ccc(CNC(=O)C2CCC(=O)N2CCc2ccccc2)cc1 (stereo not drawn) | i | -12.2 | -1.7 | 10.1 | 0.286 | i
CCCOc1ccc(S(=O)(=O)n2cc(F)c(=O)[nH]c2=O)cc1 | i | -8.7 | -4.0 | x | x | i
Cc1ccc(CN2CCN(/N=C/c3ccc(O)c(O)c3)CC2)cc1 | i | 7.1* | -5.0 | x | x | i
O=c1c2ccccc2ncn1-c1ccc(Br)cc1[N+](=O)[O-] | i | -6.1 | 3.3 | 2.1 | x | i
C=C[C@@]1(C)CC(=O)[C@]2(O)[C@@]3(C)[C@@H](O)CCC(C)(C)[C@@H]3[C@H](OC(C)=O)[C@H](O)[C@@]2(C)O1 | i | -12.8 | -10.7 | -9.3 | x | 13*
COc1ccc(C2(C)CC(C)(C)Nc3ccccc32)cc1 (stereo not drawn) | i | -11.9 | -4.7 | -13.2 | x | 8*
O=C(NCc1ccc(N2CCCC2=O)cc1)c1cc(COc2c(F)cccc2F)on1 | i | -4.1 | -2.5 | 2.6 | x | i
CC(=O)CC1OC(=O)C(Br)=C1NCc1ccccc1 (stereo not drawn) | 6* | -7.0 | -1.9 | 23.0 | 0.615 | i
Cc1ccc(S(=O)(=O)N(CC(=O)c2ccccc2)C(=O)N2CCN(C)CC2)cc1 | i | -2.1 | x | 30.7 | x | i
COCC1CCCN(C(=O)c2cc(COc3ccc4ncccc4c3)on2)C1 (stereo not drawn) | 6* | -18.5 | -20.3 | 12.7 | x | i
O=C(CS(=O)(=O)c1ccccc1)N(CCCN1CCOCC1)c1nc2c(F)cccc2s1 | i | -12.9 | 348.7* | 13.4 | x | i
CC(=O)c1cc(NC(=O)c2ccc([N+](=O)[O-])cc2)c(=O)oc1C | i | -6.0 | 586.2 | -3.4 | -0.683 | i
COc1ccccc1-c1nnc(Nc2nc3c(OC)cccc3s2)o1 | i | -16.4 | -1.4 | 23.4 | 4.15* | i
O=C1/C(=C/Nc2ccc3c(c2)OCO3)CCc2ccccc21 | 6* | -12.6 | x | 17.6 | -2.1 | i
Cc1onc(-c2ccccc2)c1C(=O)NNC(=S)NC(=O)c1ccc(Br)cc1 | i | -16.1 | -13.2 | 50.9 | 19.6* | 34*
COc1ccc(/C=C2\SC(=O)N(CCn3cnnn3)C2=O)cc1 | i | -4.1 | 8.3 | -0.8 | -0.609 | i
Cc1cc(Cl)c(OCCCCN2CCOCC2)c(Br)c1 | i | -10.1 | 147.3 | 20.3 | 0.208 | i
